Apaf-1 inh: inhibitors of human Apaf-1 apoptosome, primary screen, biochemical, DEVD-Rh110 fluorescence, uHTS; reconstituted apoptosome caspase-3 activity; inhibition, % at 20 µM; 330,000 compounds, 0.71% hits; AID 489030, 2010; active = inhibition of at least 40% at 20 µM
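Material: reconstituted apoptosome with Apaf-1, cytochrome c, caspase-9, procaspase-3, dATP. Technique: Rh110 fluorescence intensity. Buffer or medium: pH 7.5 Hepes buffer with CHAPS, BSA, DTT. Times: 30 min plus 50 min, RT.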
SENP8 block-1: human SENP8 protease inhibitors, primary screen, biochemical, fluorescence, Nedd8 protein substrate, uHTS; 360,000 compounds, 0.64% hits; recombinant SENP8; AID 602440, 2012; Sentrin-specific protease 8 (Homo sapiens), Q96LD8; inhibition, % at 20 µM; in the data active = inhibition mostly above about 40%, no sharp cut-off; inactive = mostly below about 27%
Target sequence (Q96LD8 whole entry, looked up): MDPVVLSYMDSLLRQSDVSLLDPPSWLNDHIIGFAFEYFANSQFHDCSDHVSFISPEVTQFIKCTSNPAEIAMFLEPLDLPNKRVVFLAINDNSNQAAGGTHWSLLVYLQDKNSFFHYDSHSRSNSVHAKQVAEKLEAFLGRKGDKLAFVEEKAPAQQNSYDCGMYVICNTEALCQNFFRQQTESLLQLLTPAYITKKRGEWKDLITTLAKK
SENP8 block-2: SENP8 protease inhibitors, primary screen, biochemical, luminescence; Sentrin-specific protease 8 (Homo sapiens), Q96LD8; purified SENP8, Z-RLRGG-aminoluciferin cleavage; inhibition, % at 10 µM; 330,000 compounds, 1.2% hits; AID 2540, 2010; in the data active = inhibition above about 50%
UBC13 polyUb: UBC13 polyubiquitin chain formation inhibitors, primary screen, biochemical, TR-FRET, uHTS; 330,000 compounds, 0.47% hits; AID 485273, 2010; inhibition, % at 20 µM; Ubiquitin-conjugating enzyme E2 N (Homo sapiens), P61088; in the data active = inhibition above about 45%, passing the limit was not always enough
Target sequence (P61088 whole entry, looked up): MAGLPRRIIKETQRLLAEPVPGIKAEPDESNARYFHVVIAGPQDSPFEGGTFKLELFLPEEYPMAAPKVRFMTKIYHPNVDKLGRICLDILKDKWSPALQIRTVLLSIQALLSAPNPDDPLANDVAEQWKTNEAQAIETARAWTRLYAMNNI
SENP6 inh: SENP6 protease inhibitors, primary screen, biochemical, luminescence, uHTS; Sentrin-specific protease 6 (Homo sapiens), Q9GZR1; Recombinant SENP6 catalytic domain, aminoluciferin luminescence; inhibition, % at 10 µM; 330,000 compounds, 1.8% hits; AID 2599, 2010;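 active = inhibition above about 50% at the single tested dose, limit read from the data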
SENP7 block: SENP7 protease inhibitors, primary screen, biochemical, luminescence, uHTS. inhibition, % at 5 µM. AID 434973, 2010. Sentrin-specific protease 7 (Homo sapiens), Q9BQF6. 330,000 compounds, 1.5% hits. recombinant SENP7, Z-RLRGG-aminoluciferin luminescence, 40 min;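 active = inhibition above about 50% at the single test dose, limit read from the data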
Apaf-1 inh conf: Apaf-1 inhibitors, single-dose retest, confirmation, biochemical, fluorescence, DEVD-Rh110, 20 µM | shares compounds with Apaf-1 inh | reconstituted apoptosome, caspase-3 DEVD-Rh110 fluorescence | inhibition, % at 20 µM | 1,800 compounds, 25% hits | AID 504614, 2011;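 active = mean inhibition of at least 40% at 20 µM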
Rh110 quench: Rh110 fluorescence interference by putative Apaf-1 inhibitors, confirmation, artefact control for Apaf-1 inhibitor project, biochemical, 20 µM | shares compounds with Apaf-1 inh | quenched caspase reaction | activation (fluorescence interference), % at 20 µM | 1,800 tested, under 10 active | AID 504615, 2011;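 active = signal rise of 40% or more at 20 µM, treated as a fluorescence artifact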
Fluor interf inh: fluorescence interference of Apaf-1 inhibitor hits, dose response, artefact control for Apaf-1 inhibitor project; shares compounds with Apaf-1 inh; fluorescence interference counterscreen, Apaf-1 assay format; IC50, µM; 460 tested, under 10 active; call rule not given here
Numbers stand for hits; n = inactive; x = no result shown; ! = a repeat was not active. Rows were chosen to be rich in hits. Some 3.1% of all compounds tested hit in one or more screens of this group.

SMILES | Apaf-1 inh | SENP8 block-1 | SENP8 block-2 | UBC13 polyUb | SENP6 inh | SENP7 block | Apaf-1 inh conf | Rh110 quench | others
O=C(O)/C=C\C(=O)Nc1ccc(N2CCN(c3ccc(Cl)cc3)CC2)cc1 | n | n | n | n | n | n | x | x
Clc1ccccc1OCCNc1nc(NCC2CC2)nc2ccsc12 | x | n | x | x | x | x | x | x
Cn1c(C(=O)N2CCN(c3nc4ccccc4s3)CC2)cc2sccc21 | 41 | n | n | n | n | n | n | n
Cc1cc2cc(CNC(=O)Nc3ccc(Cl)c(Cl)c3)ccc2n1C | 62.3 | n | n | n | n | n | n | n
CC(=O)Oc1ccc2occ(-c3ccccc3)c2c1 | n | n | n | n | n | n | x | x
CC1(C(=O)Nc2ccc3c(c2)OCCO3)CCN1C(=O)Cc1ccc(-c2ccccc2)cc1 (stereo not drawn) | x | n | x | x | x | x | x | x
CCN1CCN(c2ccc(S(=O)(=O)N3CCOCC3)cc2NC(=O)CC(C)C)CC1 | 50.1 | n | n | n | n | n | n | n
Cc1c(C(=O)N(C)CCOc2ccccc2)oc2c(Cl)cccc12 | 44.6 | n | n | n | n | n | n | n
O=C(C[C@H]1C[C@H](C(=O)N2CCOCC2)[C@@]2(CCC3CCCC3)c3[nH]c4cc(-c5ccco5)ccc4c3CCN2C1=O)NCCCn1ccnc1 | 62 | n | x | x | x | n | n | n
CCOC(=O)c1ccccc1NC(=O)COC(=O)C(CC)Oc1ccccc1 (stereo not drawn) | x | n | x | x | x | x | x | x
COc1cc(C(O)c2nc(-c3cccc(NC(C)=O)c3)cs2)ccc1F (stereo not drawn) | x | n | x | x | x | x | x | x
Cn1c(=O)cc2c3c(c(N4CCCCC4)ccc31)C(=O)c1ccccc1-2 | n | n | n | n | n | n | x | x
CC1=NN(c2ccc(N)cc2)C(=O)C1 | 53.4 | 67.5 | n | n | n | n | n | n
C#CCOCCOCCOCCNc1nc(N2CCN(C(=O)Cn3cc(CCCCN)nn3)CC2)nc(N2CCN(C(=O)[C@H](CCCCN)n3cc(CCCC)nn3)CC2)n1 | 41.4 | n | n | n | n | n | n | n
N#Cc1ccc(S(=O)(=O)N2CCCCC2c2cc(C(=O)NCc3ccccc3)no2)cc1 (stereo not drawn) | x | n | x | x | x | x | x | x
CCc1nc2ccc(C(=O)NCCCn3ccnc3)cn2c1N(C)CCC(C)C | x | n | x | x | x | x | x | x
O=C1c2ccccc2C(=O)c2[nH]c(=O)[nH]c21 | 80.0 | 54.8 | n | n | 65.4 | n | 75.0 | n | Fluor interf inh=n
CCC(=O)N(Cc1ccco1)Cc1cc2cc3c(cc2[nH]c1=O)OCO3 | n | n | n | n | n | n | x | x
CCCCCCC(=O)Nc1nc(C)c(-c2csc(Nc3cc(OC)ccc3OC)n2)s1 | 49 | n | n | n | n | n | n | n
COc1ccc(NC(=O)CCn2c(=S)[nH]c3ccccc3c2=O)cc1 | 86 | n | n | n | n | n | n | n
CC(=O)O[C@@H](Cc1ccc(O)cc1)C(=O)CC(C)C | x | n | x | x | x | x | x | x
CCC(C)Sc1cccc(-c2nc3cc(C)ccn3c2NC2CCCCC2)c1 (stereo not drawn) | 41 | n | n | n | n | n | n | n
O=C(NC(=S)Nc1ccc(CN2CCCCC2)cc1)c1cccc(OCc2ccccc2)c1 | 43 | n | n | n | n | n | n | n
O=c1oc(-c2ccccc2)cc2ccccc12 | x | n | x | x | x | x | x | x
CC(NS(=O)(=O)c1cccc(Cl)c1F)[C@H](O)c1ccccc1 (stereo partly drawn) | x | n | x | x | x | x | x | x

Screening results (PubChem BioAssay)
